From ChEMBL document CHEMBL1146160, “Synthesis and evaluation of some lipidic aminoalcohols and diamines as immunomodulators” (Bioorg Med Chem Lett, 2006) come the findings set out here.

Data set [1] has as its system Macrophage. In words: Increase in nitric oxide production in normal rat alveolar macrophages. In kind it is functional, cell-based.
Data set [2] is described as follows: Inhibition of concanavalin A-stimulated lymphoproliferation in BALB/c mouse splenocytes at 10 ug/ml by MTT assay. In kind it is functional. Particulars: Splenocyte. For orientation: Tetrazolium assays rely on reduction of a dye to a coloured formazan, in cell work by metabolically active cells.
Data set [3] concerns Macrophage. The data set can be described thus: Increase in nitric oxide production in LPS-pre-stimulated rat alveolar macrophages. The format is functional, cell-based.
A short description of data set [4]: Cytotoxicity against BALB/c mouse splenocytes at 1 ug/ml by MTT assay. Particulars: splenocyte. The format is cell-based. Put shortly: (§1)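 Run in parallel with the proliferation assay on splenocyte cultures without Con-A, with MTT colourimetric read-out. Cytotoxicity % = [1 − OD(cells+compd)/OD(cells)] × 100.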
The nature of data set [5]: Inhibition of concanavalin A-stimulated lymphoproliferation in BALB/c mouse splenocytes at 1 ug/ml by MTT assay. The format is functional. To be noted: Splenocyte.
The nature of data set [6]: Cytotoxicity against BALB/c mouse splenocytes at 10 ug/ml by MTT assay. The format is cell-based. To be noted: splenocyte. Put shortly:
as §1

Data set [7] relates to Macrophage. The data set can be described thus: Increase in nitric oxide production in LPS-pre-stimulated rat alveolar macrophages at 100 ug/ml. In kind it is functional.
For a further data set, the system named is Lymphocyte. In words: Reduction of rat lymphocyte stimulation by Graft-vs-Host assay relative to cyclophosphamide. The format is functional. Further details: scale not given: the % may be the effect or the level left. Put shortly: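 In a Graft-vs-Host assay measuring immunosuppressant ability, cyclophosphamide at 100 mg/kg/day served as the reference drug.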

Data set [8] concerns Macrophage. In words: Increase in nitric oxide production in LPS-pre-stimulated rat alveolar macrophages at 10 ug/ml. In kind it is functional.

Activity calls are given as the source filed them. The calls are words filed in the database; no cut-off is given here.

Turning to `CCCCCCCCCCCCCCC(N)COCc1ccccc1` (stereo not given), the result in the data set on Macrophage [1] and in the data set with Macrophage [3] was inactive. The molecule further gave an inhibition at 10 µg/mL in data set [2] of 79.1%. For the same molecule, the Activity in data set [4] is 0%; in [6] it was 12.2%. In addition, the inhibition at 1 µg/mL in data set [5] is 0%.
For `CCCCCCCCCCCCCCC(COCc1ccccc1)NC(=O)CCCC(=O)O` (stereo not given), the outcome with Macrophage [1] and in the data set on Macrophage [3] was inactive. The inhibition at 10 µg/mL in [2] was found to be 65.4%. Moreover, the Activity worked out at 0% in data set [4] and 6.4% in [6]. In addition, testing at 1 µg/mL in [5] gave an inhibition of 27.8%.
Turning to `CCCCCCCCCCCCCCC(CO)N(CC)CC` (stereo not given), testing at 10 µg/mL in [2] gave an inhibition of 79.5%. Further, the Activity in data set [4] came out at 7.5%; in [6] it was 12.8%. Moreover, in data set [5], the inhibition at 1 µg/mL worked out at 74.8%.
As to `CCCCCCCCCCCCCCC(COCc1ccccc1)NC(=O)CCCC(=O)OC` (stereo not given), the outcome in the data set with Macrophage [1] and in the data set with Macrophage [3] was inactive. In [2], the inhibition at 10 µg/mL came out at 3.4%. The Activity in data set [6] is 2.5%.
As for `CCCCCCCCCCCCCCC(CO)N(CCCC)CCCC` (stereo not given), in [2], the inhibition at 10 µg/mL stood at 50.3%. Also, the Activity in data set [6] is 11.7%.
Molecule `CCCCCCCCCCCCCCC(CNC(=O)CCCC(=O)O)NC(=O)OC(C)(C)C` (stereo not given) yielded an inhibition at 10 µg/mL in data set [2] of 80.8%. The outcome with Macrophage [3] was inactive. Besides, the values for the Activity in data set [4] and in data set [6] were 0% and 1.2%, respectively. The molecule further showed an inhibition at 1 µg/mL in [5] of 19.3%.
`CCCCCCCCCCCCCCC(C(=O)O)N(CCCC)CCCC` (stereo not given) returned an inhibition at 10 µg/mL in data set [2] of 47.8%. The molecule further came in with an Activity in [6] of 12.5%.
For `CCCCCCCCCCCCCCC(CO)NCCCC` (stereo not given), the inhibition at 10 µg/mL in data set [2] turned out to be 49.1%. This molecule yielded an Activity in [6] of 16.4%.
Regarding `CCCCCCCCCCCCCCC(CO)NCCCCCC` (stereo not given), in the data set with Macrophage [1], the result was inactive. In addition, in data set [2], the inhibition at 10 µg/mL was found to be 78.4%. Further, the Activity in the data set on Macrophage [7] came to 25%; in [4] it was 5%; in [6], 14.6%; in the data set on Lymphocyte, 63%. This molecule came in with an inhibition at 1 µg/mL in data set [5] of 74.1%.
`CCCCCCCCCCCCCCC(CO)NCC` (stereo not given) yielded an inhibition at 10 µg/mL in data set [2] of 72.9%. In addition, the Activity in [4] is 10.5%; in data set [6], 17.1%. Besides, 1 µg/mL produced 68.4% inhibition in [5].
Taken in the same sequence, the figures for `CCCCCCCCCCCCCCC(N)CO` (stereo not given) were 72.4%, 15.1%, 20.2% and 68.7%.
In turn, `CCCCCCCCCCCCCCC(CN(CC)CC)NC(=O)OC(C)(C)C` (stereo not given) gave an inhibition at 10 µg/mL in data set [2] of 89.5%. The values for the Activity in [4] and in data set [6] were 6.5% and 7.8%, respectively. Besides, in data set [5], at 1 µg/mL the inhibition was 65.2%.
As to `CCCCCCCCCCCCCCC(CO)NCCCCCCCCCC` (stereo not given), 10 µg/mL produced 59.8% inhibition in data set [2]. The Activity is recorded as 6.6% in data set [4] and 12.6% in data set [6]. Moreover, in [5], the inhibition at 1 µg/mL worked out at 12%.
`CCCCCCCCCCCCCCC(CO)NC(=O)CCCC(=O)O` (stereo not given) came in with an inhibition at 10 µg/mL in [2] of 49.1%. This molecule came in with an Activity in data set [6] of 14.5%.
In data set [2], `CCCCCCCCCCCCCCC(COCc1ccccc1)N(CC)CC` (stereo not given) returned an inhibition at 10 µg/mL of 72.6%. For the same molecule, the Activity in [4] is 14.1%; in data set [6], 15.6%. In data set [5], this molecule came in with an inhibition at 1 µg/mL of 71.6%.
With `CCCCCCCCCCCCCCC(COCc1ccccc1)NCC` (stereo not given), the inhibition at 10 µg/mL in data set [2] was determined as 49.8%. Besides, in [6], the Activity turned out to be 11.9%.
On to `CCCCCCCCCCCCCCC(CO)NC(=O)CCCC(=O)OC` (stereo not given), for which at 10 µg/mL the inhibition in [2] was 50.2%. The Activity in data set [6] turned out to be 18.9%.
As to `CCCCCCCCCCCCCCC(N)CN(CC)CC` (stereo not given), the outcome in the data set with Macrophage [1] and in the data set on Macrophage [3] was inactive. Also, in data set [2], at 10 µg/mL the inhibition was 84.5%. The Activity in data set [4] was 1.7%; in data set [6], 24.2%. This molecule came in with an inhibition at 1 µg/mL in data set [5] of 74.2%.
Molecule `CCCCCCCCCCCCCCC(NCCCC)C(=O)O` (stereo not given) displayed an inhibition at 10 µg/mL in [2] of 32.9%. Further, the Activity in data set [6] was 5.1%.
With `CCCCCCCCCCCCCCC(CN)NC(=O)OC(C)(C)C` (stereo not given), the outcome in the data set with Macrophage [1] was inactive. In addition, the inhibition at 10 µg/mL in data set [2] was determined as 81.2%. Besides, the Activity in the data set with Macrophage [7] was 29%; in data set [4] it was 4.2%; in [6], 4.3%; with Macrophage [8], 20%; with Lymphocyte it was 32%. In data set [5], this molecule registered an inhibition at 1 µg/mL of 73.4%.
Take `CCCCCCCCCCCCCCC(NC(=O)OC(C)(C)C)C(=O)O` (stereo not given): the inhibition at 10 µg/mL in data set [2] is 32.9%. Besides, the Activity in data set [6] stood at 5.1%.
As for `CCCCCCCCCCCCCCC(N)CNC(=O)CCCC(=O)O` (stereo not given), the result with Macrophage [1] and in the data set on Macrophage [3] was inactive. In data set [2], the inhibition at 10 µg/mL worked out at 51%. Besides, the Activity in data set [6] turned out to be 12.8%.
Turning to `CCCCCCCCCCCCCCC(N)CN` (stereo not given), the inhibition at 10 µg/mL in data set [2] came to 50.1%. In [6], this molecule came in with an Activity of 2.5%.
As to `CCCCCCCCCCCCCCC(C(=O)O)N(CC)CC` (stereo not given), in [2], the inhibition at 10 µg/mL was found to be 43.1%. Moreover, the Activity in data set [6] was 12.1%.

Broadly, the inhibition is the share of the control response that was lost under treatment.
